{"source": "ChEMBL document CHEMBL3856258", "about": "“Phosphonate-based irreversible inhibitors of human γ-glutamyl transpeptidase (GGT). GGsTop is a non-toxic and highly selective inhibitor with critical electrostatic interaction with an active-site residue Lys562 for enhanced inhibitory activity” (Bioorg Med Chem, 2016)", "key": {"Salmonella typhimurium [1]": {"system": "Salmonella typhimurium", "assay": "Genotoxicity in Salmonella typhimurium TA100 assessed as number of revertant colonies per plate at 20.6 ug/plate after 20 mins in absence of S9 fraction by Ames test (reference value: 123)", "format": "toxicity, organism-based", "details": "salmonella enterica subsp. enterica serovar typhimurium"}, "Salmonella typhimurium [2]": {"system": "Salmonella typhimurium", "assay": "Genotoxicity in Salmonella typhimurium TA100 assessed as number of revertant colonies per plate at 5000 ug/plate after 20 mins in absence of S9 fraction by Ames test (reference value: 123)", "format": "toxicity, organism-based", "details": "salmonella enterica subsp. enterica serovar typhimurium"}, "Escherichia coli [3]": {"system": "Escherichia coli", "assay": "Genotoxicity in Escherichia coli WP2uvrA assessed as number of revertant colonies per plate at 556 ug/plate after 20 mins in absence of S9 fraction by Ames test (reference value: 24)", "format": "toxicity", "details": "s9, 20 min"}, "Salmonella typhimurium [4]": {"system": "Salmonella typhimurium", "assay": "Genotoxicity in Salmonella typhimurium TA98 assessed as number of revertant colonies per plate at 20.6 ug/plate after 20 mins in absence of S9 fraction by Ames test (reference value: 21)", "format": "toxicity, organism-based", "details": "salmonella enterica subsp. enterica serovar typhimurium"}, "Salmonella typhimurium [5]": {"system": "Salmonella typhimurium", "assay": "Genotoxicity in Salmonella typhimurium TA98 assessed as number of revertant colonies per plate at 61.7 ug/plate after 20 mins in absence of S9 fraction by Ames test (reference value: 21)", "format": "toxicity, organism-based", "details": "salmonella enterica subsp. enterica serovar typhimurium"}, "Salmonella typhimurium [6]": {"system": "Salmonella typhimurium", "assay": "Genotoxicity in Salmonella typhimurium TA98 assessed as number of revertant colonies per plate at 185 ug/plate after 20 mins in absence of S9 fraction by Ames test (reference value: 21)", "format": "toxicity, organism-based", "details": "salmonella enterica subsp. enterica serovar typhimurium"}, "Salmonella typhimurium [7]": {"system": "Salmonella typhimurium", "assay": "Genotoxicity in Salmonella typhimurium TA98 assessed as number of revertant colonies per plate at 556 ug/plate after 20 mins in absence of S9 fraction by Ames test (reference value: 21)", "format": "toxicity, organism-based", "details": "salmonella enterica subsp. enterica serovar typhimurium"}, "Salmonella typhimurium [8]": {"system": "Salmonella typhimurium", "assay": "Genotoxicity in Salmonella typhimurium TA1537 assessed as number of revertant colonies per plate at 20.6 ug/plate after 20 mins in absence of S9 fraction by Ames test (reference value: 9)", "format": "toxicity, organism-based", "details": "salmonella enterica subsp. enterica serovar typhimurium"}, "Salmonella typhimurium [9]": {"system": "Salmonella typhimurium", "assay": "Genotoxicity in Salmonella typhimurium TA1537 assessed as number of revertant colonies per plate at 1667 ug/plate after 20 mins in absence of S9 fraction by Ames test (reference value: 9)", "format": "toxicity, organism-based", "details": "salmonella enterica subsp. enterica serovar typhimurium"}, "Salmonella typhimurium [10]": {"system": "Salmonella typhimurium", "assay": "Genotoxicity in Salmonella typhimurium TA1535 assessed as number of revertant colonies per plate at 61.7 ug/plate after 20 mins in presence of S9 fraction by Ames test (reference value: 13)", "format": "toxicity, organism-based", "details": "salmonella enterica subsp. enterica serovar typhimurium"}, "Salmonella typhimurium [11]": {"system": "Salmonella typhimurium", "assay": "Genotoxicity in Salmonella typhimurium TA1535 assessed as number of revertant colonies per plate at 1667 ug/plate after 20 mins in presence of S9 fraction by Ames test (reference value: 13)", "format": "toxicity, organism-based", "details": "salmonella enterica subsp. enterica serovar typhimurium"}, "Escherichia coli [12]": {"system": "Escherichia coli", "assay": "Genotoxicity in Escherichia coli WP2uvrA assessed as number of revertant colonies per plate at 185 ug/plate after 20 mins in presence of S9 fraction by Ames test (reference value: 26)", "format": "toxicity", "details": "s9, 20 min"}, "Escherichia coli [13]": {"system": "Escherichia coli", "assay": "Genotoxicity in Escherichia coli WP2uvrA assessed as number of revertant colonies per plate at 5000 ug/plate after 20 mins in presence of S9 fraction by Ames test (reference value: 26)", "format": "toxicity", "details": "s9, 20 min"}, "Salmonella typhimurium [14]": {"system": "Salmonella typhimurium", "assay": "Genotoxicity in Salmonella typhimurium TA1537 assessed as number of revertant colonies per plate at 5000 ug/plate after 20 mins in presence of S9 fraction by Ames test (reference value: 15)", "format": "toxicity, organism-based", "details": "salmonella enterica subsp. enterica serovar typhimurium"}, "[15]": {"assay": "Cytotoxicity against CHL cells assessed as growth rate at 33.8 ug/ml preincubated for 6 hrs followed by 18 hrs incubation in fresh medium in absence of S9 fraction by MTT assay relative to control", "format": "toxicity, cell-based, Cricetulus griseus", "details": "chinese hamster, read-out: Activity"}, "[16]": {"assay": "Cytotoxicity against CHL cells assessed as growth rate at 84.5 ug/ml preincubated for 6 hrs followed by 18 hrs incubation in fresh medium in absence of S9 fraction by MTT assay relative to control", "format": "toxicity, cell-based, Cricetulus griseus", "details": "chinese hamster, read-out: Activity"}, "[17]": {"assay": "Cytotoxicity against CHL cells assessed as growth rate at 211 ug/ml preincubated for 6 hrs followed by 18 hrs incubation in fresh medium in absence of S9 fraction by MTT assay relative to control", "format": "toxicity, cell-based, Cricetulus griseus", "details": "chinese hamster, read-out: Activity"}, "[18]": {"assay": "Cytotoxicity against CHL cells assessed as growth rate at 33.8 ug/ml preincubated for 6 hrs followed by 18 hrs incubation in fresh medium in presence of S9 fraction by MTT assay relative to control", "format": "toxicity, cell-based, Cricetulus griseus", "details": "chinese hamster, read-out: Activity"}, "[19]": {"assay": "Cytotoxicity against CHL cells assessed as growth rate at 84.5 ug/ml preincubated for 6 hrs followed by 18 hrs incubation in fresh medium in presence of S9 fraction by MTT assay relative to control", "format": "toxicity, cell-based, Cricetulus griseus", "details": "chinese hamster, read-out: Activity"}, "[20]": {"assay": "Cytotoxicity against CHL cells assessed as growth rate at 211 ug/ml preincubated for 6 hrs followed by 18 hrs incubation in fresh medium in presence of S9 fraction by MTT assay relative to control", "format": "toxicity, cell-based, Cricetulus griseus", "details": "chinese hamster, read-out: Activity"}, "[21]": {"assay": "Cytotoxicity against CHL cells assessed as growth rate at 528 ug/ml preincubated for 6 hrs followed by 18 hrs incubation in fresh medium in presence of S9 fraction by MTT assay relative to control", "format": "toxicity, cell-based, Cricetulus griseus", "details": "chinese hamster, read-out: Activity"}, "[22]": {"assay": "Cytotoxicity against CHL cells assessed as growth rate at 3300 ug/ml preincubated for 6 hrs followed by 18 hrs incubation in fresh medium in presence of S9 fraction by MTT assay relative to control", "format": "toxicity, cell-based, Cricetulus griseus", "details": "chinese hamster, read-out: Activity"}, "[23]": {"assay": "Cytotoxicity against CHL cells assessed as growth rate at 2.16 ug/ml after 24 hrs in absence of S9 fraction by MTT assay relative to control", "format": "toxicity, cell-based, Cricetulus griseus", "details": "chinese hamster, read-out: Activity"}, "[24]": {"assay": "Cytotoxicity against CHL cells assessed as growth rate at 84.5 ug/ml after 24 hrs in absence of S9 fraction by MTT assay relative to control", "format": "toxicity, cell-based, Cricetulus griseus", "details": "chinese hamster, read-out: Activity"}, "[25]": {"assay": "Cytotoxicity against CHL cells assessed as growth rate at 1320 ug/ml after 24 hrs in absence of S9 fraction by MTT assay relative to control", "format": "toxicity, cell-based, Cricetulus griseus", "details": "chinese hamster, read-out: Activity"}, "[26]": {"assay": "Cytotoxicity against CHL cells assessed as structural aberrations at 3300 ug/ml preincubated for 6 hrs followed by 18 hrs incubation in fresh medium in absence of S9 fraction by Giemsa-staining-based microscopic analysis", "format": "toxicity, cell-based, Cricetulus griseus", "details": "chinese hamster"}, "[27]": {"assay": "Cytotoxicity against human CCD-1059SK cells assessed as reduction in cell viability up to 1 mM after 24 hrs by neutral red method", "format": "toxicity, cell-based", "outline": "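CCD-1059SK skin fibroblasts, passages 10–20, grown in DMEM with 10% FBS at 37 °C under 5% CO2. Pre-incubated 24 h after plating, then exposed 24 h to 0, 10, 100 or 1000 µM, diluted into medium from distilled water. Viability read by Neutral Red assay.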"}, "[28]": {"assay": "Cytotoxicity against CHL cells assessed as number of cells with numerical aberrations at 1650 ug/ml preincubated for 6 hrs followed by 18 hrs incubation in fresh medium in absence of S9 fraction by Giemsa-staining-based microscopic analysis relative to control", "format": "toxicity, cell-based, Cricetulus griseus", "details": "chinese hamster"}, "[29]": {"assay": "Cytotoxicity against CHL cells assessed as number of cells with numerical aberrations at 825 ug/ml preincubated for 6 hrs followed by 18 hrs incubation in fresh medium in presence of S9 fraction by Giemsa-staining-based microscopic analysis relative to control", "format": "toxicity, cell-based, Cricetulus griseus", "details": "chinese hamster"}, "[30]": {"assay": "Cytotoxicity against CHL cells assessed as number of cells with numerical aberrations at 1650 ug/ml preincubated for 6 hrs followed by 18 hrs incubation in fresh medium in presence of S9 fraction by Giemsa staining-based microscopic analysis relative to control", "format": "toxicity, cell-based, Cricetulus griseus", "details": "chinese hamster"}, "[31]": {"assay": "Cytotoxicity against CHL cells assessed as number of cells with numerical aberrations at 1650 ug/ml after 24 hrs by Giemsa staining-based microscopic analysis relative to control", "format": "toxicity, cell-based, Cricetulus griseus", "details": "chinese hamster"}}}
{"smiles": "COP(=O)(CCC(N)C(=O)O)Oc1cccc(CC(=O)O)c1", "note": "(stereo unspecified)", "values": [{"measurement": "Activity", "setting": "Salmonella typhimurium [1]", "value": 120}, {"measurement": "Activity", "setting": "Salmonella typhimurium [2]", "value": 123}, {"measurement": "Activity", "setting": "Escherichia coli [3]", "value": 25}, {"measurement": "Activity", "setting": "Salmonella typhimurium [4]", "value": 21}, {"measurement": "Activity", "setting": "Salmonella typhimurium [5]", "value": 23}, {"measurement": "Activity", "setting": "Salmonella typhimurium [6]", "value": 24}, {"measurement": "Activity", "setting": "Salmonella typhimurium [7]", "value": 29}, {"measurement": "Activity", "setting": "Salmonella typhimurium [8]", "value": 9}, {"measurement": "Activity", "setting": "Salmonella typhimurium [9]", "value": 10}, {"measurement": "Activity", "setting": "Salmonella typhimurium [10]", "value": 9}, {"measurement": "Activity", "setting": "Salmonella typhimurium [11]", "value": 8}, {"measurement": "Activity", "setting": "Escherichia coli [12]", "value": 28}, {"measurement": "Activity", "setting": "Escherichia coli [13]", "value": 34}, {"measurement": "Activity", "setting": "Salmonella typhimurium [14]", "value": 17}, {"measurement": "viability at 18 h, 33.8 ug/ml", "setting": "[15]", "value": 103, "unit": "%"}, {"measurement": "viability at 18 h, 84.5 ug/ml", "setting": "[16]", "value": 102, "unit": "%"}, {"measurement": "viability at 18 h, 211 ug/ml", "setting": "[17]", "value": 101, "unit": "%"}, {"measurement": "viability at 18 h, 33.8 ug/ml", "setting": "[18]", "value": 101, "unit": "%"}, {"measurement": "viability at 18 h, 84.5 ug/ml", "setting": "[19]", "value": 100, "unit": "%"}, {"measurement": "viability at 18 h, 211 ug/ml", "setting": "[20]", "value": 98.8, "unit": "%"}, {"measurement": "viability at 18 h, 528 ug/ml", "setting": "[21]", "value": 95.2, "unit": "%"}, {"measurement": "viability at 18 h, 3300 ug/ml", "setting": "[22]", "value": 96.8, "unit": "%"}, {"measurement": "viability at 24 h, 2.16 ug/ml", "setting": "[23]", "value": 98, "unit": "%"}, {"measurement": "viability at 24 h, 84.5 ug/ml", "setting": "[24]", "value": 101, "unit": "%"}, {"measurement": "viability at 24 h, 1320 ug/ml", "setting": "[25]", "value": 92.6, "unit": "%"}, {"measurement": "Activity", "setting": "[26]", "value": 1, "unit": "%"}, {"measurement": "Activity", "setting": "[27]", "value": "Non-Toxic"}, {"measurement": "Activity", "setting": "[28]", "value": 0, "unit": "%"}, {"measurement": "Activity", "setting": "[29]", "value": 1, "unit": "%"}, {"measurement": "Activity", "setting": "[30]", "value": 0, "unit": "%"}, {"measurement": "Activity", "setting": "[31]", "value": 0, "unit": "%"}]}
